Experiment [1] addresses T1, Substance-P receptor (Homo sapiens, UniProt P25103). Briefly: Displacement of [125I]BH-SP from human tachykinin NK1 receptor expressed in IM9 cells after 30 mins by scintillation counting. It counts as cell-based, IM-9. Summed up:
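Membranes from IM-9 cells grown 3 days, homogenized in 50 mM Tris-HCl pH 7.4 with NaCl, KCl, EDTA and protease inhibitors, spun at 40,000g for 20 min, then resuspended in a Tris buffer with 0.02% BSA and 3 mM MnCl2. Nonspecific binding was defined with 2 × 10^-6 M SP. Bound ligand was collected on GF/C filters, washed three times and counted.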
For orientation: Loss of bound radioactivity is the signal in a displacement assay; it reports binding, not function.

Experiment [2] deals with Cavia porcellus. As to the kind of experiment: Inhibition of capsaicin-induced plasma extravasation in trachea of iv dosed guinea pig. The experiment is classed as functional, organism-based.
Experiment [3] concerns Cavia porcellus. Briefly: Inhibition of capsaicin-induced plasma extravasation in trachea of po dosed guinea pig. The experiment is classed as functional, organism-based.
In experiment [4] the target is T1, Substance-P receptor. Briefly: Displacement of [125I]BH-SP from human tachykinin NK1 receptor expressed in IM9 cells at 10^-7 M after 30 mins by scintillation counting. It counts as cell-based. The conditions noted are these: IM-9.

This is an account of results in ChEMBL document CHEMBL1817606, “3-benzhydryl-4-piperidones as novel neurokinin-1 receptor antagonists and their efficient synthesis” (Bioorg Med Chem, 2011).

Activity calls are given as the source filed them. The rule behind the calls is not given here.

In general, IC50 refers to the midpoint of a concentration-inhibition curve. Low values mean greater potency in that assay, high ones weaker potency in that assay. The term inhibition denotes the relative decrease from the control value, in per cent.

T1 sequence (P25103 whole entry): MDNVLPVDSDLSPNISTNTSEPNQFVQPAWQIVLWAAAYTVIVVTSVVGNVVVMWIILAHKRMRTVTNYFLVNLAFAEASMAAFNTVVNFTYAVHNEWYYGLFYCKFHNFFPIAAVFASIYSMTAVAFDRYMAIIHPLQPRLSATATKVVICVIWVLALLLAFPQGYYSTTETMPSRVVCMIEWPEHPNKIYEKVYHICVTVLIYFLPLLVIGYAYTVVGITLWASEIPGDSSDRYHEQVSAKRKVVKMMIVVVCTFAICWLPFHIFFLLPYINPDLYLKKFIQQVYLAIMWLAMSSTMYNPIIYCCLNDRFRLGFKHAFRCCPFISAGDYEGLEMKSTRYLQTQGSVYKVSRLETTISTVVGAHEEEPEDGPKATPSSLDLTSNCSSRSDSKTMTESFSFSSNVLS

On to `O=C1CCN(Cc2ccccc2[N+](=O)[O-])CC1C(c1ccc(F)cc1)c1ccc(F)cc1` (racemic), for which the IC50 at Substance-P receptor [1] is 18 nM.

`O=C1CCN(Cc2ccccc2C(F)(F)F)CC1C(c1ccc(F)cc1)c1ccc(F)cc1` (racemic) came in with an IC50 at Substance-P receptor [1] of 4.9 nM.

`COc1ccc(C(C)C)cc1CN1CCC(=O)C(C(c2ccccc2)c2ccccc2)C1` (racemic): the inhibition entry in the experiment on Cavia porcellus [2] and in the experiment with Cavia porcellus [3] was “inactive” each time.

`COc1ccc(Br)cc1CN1CCC(=O)C(C(c2ccc(F)cc2)c2ccc(F)cc2)C1` (racemic) [listing 1 of 2 here]: the IC50 at Substance-P receptor [1] amounted to 1.1 nM.

For `O=C1CCN(Cc2cc(C(F)(F)F)cc(C(F)(F)F)c2)CC1C(c1ccc(F)cc1)c1ccc(F)cc1` (racemic), on Substance-P receptor [4], the inhibition was determined as 32.9%.

On to `O=C1CCN(Cc2ccc(C(F)(F)F)cc2)CC1C(c1ccc(F)cc1)c1ccc(F)cc1` (racemic), for which, at Substance-P receptor [1], the IC50 was 220 nM.

As to `O=C1CCN(Cc2ccccc2)CC1C(c1ccc(Cl)cc1)c1ccc(Cl)cc1` (racemic), the IC50 at Substance-P receptor [1] was 97 nM. Also, the inhibition on Substance-P receptor [4] was 81.7%.

Consider `COc1ccc(Br)cc1CN1CCC(=O)C(C(c2ccc(F)cc2)c2ccc(F)cc2)C1` (single isomer, unassigned; (+)), for which the IC50 on Substance-P receptor [1] turned out to be 1.5 nM.

At Substance-P receptor [1], `COc1ccc(NC(C)=O)cc1CN1CCC(=O)C(C(c2ccccc2)c2ccccc2)C1` (racemic) registered an IC50 of 15 nM.

As for `COc1ccc(OC(F)(F)F)cc1CN1CCC(=O)C(C(c2ccc(F)cc2)c2ccc(F)cc2)C1` (racemic), the IC50 at Substance-P receptor [1] is 0.81 nM.

Turning to `COc1cccc(CN2CCC(=O)C(C(c3ccc(F)cc3)c3ccc(F)cc3)C2)c1OC` (racemic), the IC50 on Substance-P receptor [1] was 55 nM.

With `O=C1CCN(Cc2ccccc2F)CC1C(c1ccc(F)cc1)c1ccc(F)cc1` (racemic), the IC50 on Substance-P receptor [1] turned out to be 46 nM.

Compound `COc1ccc(F)cc1CN1CCC(=O)C(C(c2ccc(F)cc2)c2ccc(F)cc2)C1` (racemic) showed an IC50 at Substance-P receptor [1] of 4 nM.

The compound `COc1ccc(N)cc1CN1CCC(=O)C(C(c2ccccc2)c2ccccc2)C1` (racemic) yielded an IC50 on Substance-P receptor [1] of 5.9 nM.

For `COc1ccc(NS(C)(=O)=O)cc1CN1CCC(=O)C(C(c2ccccc2)c2ccccc2)C1` (racemic), the inhibition entry in the experiment with Cavia porcellus [2] and in the experiment on Cavia porcellus [3] was “inactive” throughout.

Turning to `O=C1CCN(Cc2ccccc2)CC1C1c2ccccc2C=Cc2ccccc21` (racemic), the inhibition on Substance-P receptor [4] came out at 31.1%.

With `N#Cc1ccccc1CN1CCC(=O)C(C(c2ccc(F)cc2)c2ccc(F)cc2)C1` (racemic), the IC50 on Substance-P receptor [1] amounted to 6.1 nM.

`O=C1CCN(Cc2ccccc2)CC1C(c1ccccc1)c1ccccc1` (racemic) showed an IC50 at Substance-P receptor [1] of 97 nM. Besides, on Substance-P receptor [4], the inhibition was 81.7%.

Turning to `O=C1CN(Cc2ccccc2)CC1C(c1ccccc1)c1ccccc1` (racemic), the inhibition at Substance-P receptor [4] was -0.6%.

With `COc1ccc(OC(F)(F)F)cc1CN1CCC(=O)C(C(c2ccccc2)c2ccccc2)C1` (racemic), the inhibition entry in the experiment with Cavia porcellus [2] and in the experiment with Cavia porcellus [3] was “inactive” in each case.

`O=C1CCN(Cc2ccccc2O)CC1C(c1ccc(F)cc1)c1ccc(F)cc1` (racemic) displayed an IC50 at Substance-P receptor [1] of 280 nM.

On Substance-P receptor [1], `COc1ccc(CN2CCC(=O)C(C(c3ccc(F)cc3)c3ccc(F)cc3)C2)c(OC)c1` (racemic) yielded an IC50 of 9.5 nM.

At Substance-P receptor [1], `O=C1CCN(Cc2ccccc2)CC1C(c1ccc(F)cc1)c1ccc(F)cc1` (racemic) displayed an IC50 of 97 nM. For the same compound, the inhibition on Substance-P receptor [4] turned out to be 81.7%.

Take `COc1ccc(OC)c(CN2CCC(=O)C(C(c3ccc(F)cc3)c3ccc(F)cc3)C2)c1` (racemic): on Substance-P receptor [1], the IC50 turned out to be 3.1 nM.

In the case of `O=C1CN(Cc2ccccc2)CCC1C(c1ccccc1)c1ccccc1` (racemic), the inhibition on Substance-P receptor [4] worked out at 9.7%.

For the compound `COc1cccc(CN2CCC(=O)C(C(c3ccc(F)cc3)c3ccc(F)cc3)C2)c1` (racemic), the IC50 at Substance-P receptor [1] was 31 nM.

Regarding `COc1ccc(Br)cc1CN1CCC(=O)C(C(c2ccc(F)cc2)c2ccc(F)cc2)C1` (racemic) [listing 2 of 2 here], the inhibition entry with Cavia porcellus [2] and in the experiment with Cavia porcellus [3] was “inactive” each time.

Turning to `O=C1CCN(CCc2ccccc2)CC1C(c1ccccc1)c1ccccc1` (racemic), on Substance-P receptor [4], the inhibition amounted to 54.3%.

With `COc1ccccc1CN1CCC(=O)C(C(c2ccc(F)cc2)c2ccc(F)cc2)C1` (racemic), the IC50 at Substance-P receptor [1] was found to be 6.6 nM.

As to `O=C1CCN(Cc2ccccc2)CC1=C(c1ccccc1)c1ccccc1`, the inhibition on Substance-P receptor [4] is -2%.

`COc1ccc(CN2CCC(=O)C(C(c3ccc(F)cc3)c3ccc(F)cc3)C2)cc1` (racemic) gave an IC50 at Substance-P receptor [1] of 77 nM.

As for `COc1ccc([N+](=O)[O-])cc1CN1CCC(=O)C(C(c2ccccc2)c2ccccc2)C1` (racemic), the IC50 on Substance-P receptor [1] is 2.6 nM.

For the compound `O=C1CCN(Cc2ccccc2-c2ccccc2)CC1C(c1ccc(F)cc1)c1ccc(F)cc1` (racemic), on Substance-P receptor [1], the IC50 is 14 nM.

Turning to `O=C1CCNCC1C(c1ccccc1)c1ccccc1` (racemic), the inhibition at Substance-P receptor [4] came out at 17.6%.

The compound `COc1cccc(OC)c1CN1CCC(=O)C(C(c2ccc(F)cc2)c2ccc(F)cc2)C1` (racemic) gave an IC50 on Substance-P receptor [1] of 2.3 nM.

On to `O=C1CCN(Cc2cccc(C(F)(F)F)c2)CC1C(c1ccc(F)cc1)c1ccc(F)cc1` (racemic), for which the IC50 at Substance-P receptor [1] is 270 nM.

Turning to `O=C1CCN(Cc2ccccc2)CC1C1c2ccccc2Oc2ccccc21` (racemic), the inhibition at Substance-P receptor [4] is 29.8%.
